Laboratory results reported in ChEMBL document CHEMBL1154766, “Synthesis and biological evaluation of new podophyllic aldehyde derivatives with cytotoxic and apoptosis-inducing activities” (2010).
The source made the active and inactive calls. The rule behind the calls is not given here.

Legend:
[1] = test system: HT-29; experiment: Cell cycle arrest in human HT-29 cells assessed as accumulation at G2/M phase at 1 uM after 72 hrs by flow cytometry; format: functional
How it was run: (§1)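 HT-29 cells incubated at 1 μM for 24, 48 or 72 h alongside untreated controls. (3-5) × 10⁵ cells fixed overnight in 70% ethanol at 4 °C, PBS-washed three times, then treated 1 h at room temperature with 1 mg/mL RNase A and 20 μg/mL propidium iodide. DNA content read by flow cytometry; apoptosis taken as % cells in sub-G1 peak. Representative of three independent experiments.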

[2] = test system: HT-29; experiment: Cell cycle arrest in human HT-29 cells assessed as accumulation at G2/M phase at 1 uM after 48 hrs by flow cytometry; format: functional; how it was run: as §1
[3] = test system: HT-29; experiment: Induction of apoptosis in human HT-29 cells assessed as accumulation at subG1 phase at 1 uM after 72 hrs by flow cytometry; format: functional; how it was run: as §1
[4] = test system: HT-29; experiment: Induction of apoptosis in human HT-29 cells assessed as accumulation at subG1 phase at 1 uM after 24 hrs by flow cytometry; format: functional; how it was run: as §1
[5] = test system: HT-29; experiment: Cell cycle arrest in human HT-29 cells assessed as accumulation at G2/M phase at 1 uM after 24 hrs by flow cytometry; format: functional; how it was run: as §1
[6] = test system: A549; experiment: Cytotoxicity against human A549 cells after 72 hrs by SRB assay; format: functional; details: A549, 72 h
How it was run: (§2)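 SRB growth assay: 5 × 10³ cells/well in RPMI, attached 18 h drug-free, then compound added in DMSO/H₂O 3:7 for 72 h. Fixed with cold 50% TCA 60 min at 4 °C, stained 0.4% SRB in 1% acetic acid 10 min, bound dye solubilized in Tris, OD 490 nm. GI50 from 100[(T−T0)/(C−T0)] = 50; mean of triplicates.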

[7] = test system: MDA-MB-231; experiment: Cytotoxicity against human MDA-MB-231 cells after 72 hrs by SRB assay; format: functional; details: MDA-MB-231, 72 h; how it was run: as §2
[8] = test system: HT-29; experiment: Cell cycle arrest in human HT-29 cells assessed as accumulation at G0/G1 phase at 1 uM after 72 hrs by flow cytometry; format: functional; how it was run: as §1
[9] = test system: HT-29; experiment: Cell cycle arrest in human HT-29 cells assessed as accumulation at S phase at 1 uM after 72 hrs by flow cytometry; format: functional; how it was run: as §1
[10] = test system: HT-29; experiment: Induction of apoptosis in human HT-29 cells assessed as accumulation at subG1 phase at 1 uM after 48 hrs by flow cytometry; format: functional; how it was run: as §1
[11] = test system: HT-29; experiment: Cytotoxicity against human HT-29 cells after 72 hrs by SRB assay; format: functional; details: HT-29, 72 h; how it was run: as §2
[12] = test system: HT-29; experiment: Cell cycle arrest in human HT-29 cells assessed as accumulation at S phase at 1 uM after 48 hrs by flow cytometry; format: functional; how it was run: as §1
[13] = test system: HT-29; experiment: Cell cycle arrest in human HT-29 cells assessed as accumulation at S phase at 1 uM after 24 hrs by flow cytometry; format: functional; how it was run: as §1
[14] = test system: HT-29; experiment: Cell cycle arrest in human HT-29 cells assessed as accumulation at G0/G1 phase at 1 uM after 24 hrs by flow cytometry; format: functional; how it was run: as §1
[15] = test system: HT-29; experiment: Cell cycle arrest in human HT-29 cells assessed as accumulation at G0/G1 phase at 1 uM after 48 hrs by flow cytometry; format: functional; how it was run: as §1
[16] = test system: HT-29; experiment: Induction of microtubule disruption in human HT-29 cells at 1 uM after 24 hrs; format: cell-based
How it was run: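 HT-29 cells on poly-L-lysine coverslips exposed to 1 μM for 24 h, washed in HPEM (pH 6.6), fixed with 4% paraformaldehyde 15 min, permeabilized with 0.5% Triton X-100. Anti-α-tubulin mouse monoclonal (1:150, 1 h) then CY3 anti-mouse IgG (1 h, 4 °C); nuclei DAPI-stained; imaged by confocal microscopy. Representative of at least three experiments.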

Compound | Activity [1] | Activity [2] | Activity [3] | Activity [4] | Activity [5] | GI50 [6] | GI50 [7] | Activity [8] | Activity [9] | Activity [10] | GI50 [11] | Activity [12] | Activity [13] | Activity [14] | Activity [15] | Activity [16]
CCCCCCCOC(=O)[C@@H]1C(C=O)=Cc2cc3c(cc2[C@H]1c1cc(OC)c(OC)c(OC)c1)OCO3 | 0.6% | 15.9% | 82.3% | 19.6% | 23.2% | 1000 nM | 2500 nM | 16.7% | 0.4% | 29.2% | 1000 nM | 29.6% | 42.6% | 14.6% | 25.3% | inactive
C=CCOC(=O)[C@@H]1C(C=O)=Cc2cc3c(cc2[C@H]1c1cc(OC)c(OC)c(OC)c1)OCO3 | 8% | 83.4% | 41.6% | 0.3% | 91.3% | 30 nM | 150 nM | 33.6% | 16.8% | 1.8% | 20 nM | 3.9% | 4.5% | 3.9% | 10.9% | Active
